In ChEMBL document CHEMBL4406904, “Design, synthesis and biological activity of a novel ethylenediamine derivatives as H1 receptor antagonists” (Bioorg Med Chem, 2019):
Calls of active or inactive are those of the source. The rule behind the calls is not given here.

Assays:
RBL-2H3 [1] = test: Antiallergic activity in rat RBL2H3 cells assessed as inhibition of C48/80-induced mast cell degranulation preincubated with compound for 30 mins and then treated with C48/80 for 1 hr by neutral red dye based method; assay type: functional
Method in brief: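 RBL-2H3 cells seeded at 3×10⁵/mL and left overnight at 37 °C, 5% CO₂ to adhere. Medium discarded and cells stained with 0.5% neutral red for 3 min. Degranulated cells counted per 100 mast cells. IC50 taken as the concentration giving half-maximal degranulation. DMSO blank.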

[2] = Dissociation constant, pKa of the compound; assay type: physicochemical
RBL-2H3 [3] = test: Antiallergic activity in rat RBL2H3 cells assessed as inhibition of C48/80-induced histamine release preincubated with compound for 30 mins followed by C48/80 stimulation for 1 hr; assay type: functional, cell-based
Method in brief: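 RBL-2H3 cells seeded at 3×10⁵/mL and adhered overnight at 37 °C, 5% CO₂. Histamine in the supernatant derivatized with o-phthalaldehyde after HCl/NaOH addition. IC50 is the concentration halving histamine release. DMSO blank.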

[4] = Lipid/water partition co-efficient, log P of the compound; assay type: physicochemical
RBL-2H3 [5] = test: Antiallergic activity in IgE/Ag-stimulated rat RBL2H3 cells assessed as inhibition of HSA-induced beta-hexosaminidase release preincubated with compound for 30 mins and then stimulated with HSA for 15 mins followed by incubation with P-nitrophenyl-N-acetyl-beta-D-glucosaminide for 2 hrs; assay type: functional, cell-based
Method in brief: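 RBL-2H3 cells (3×10⁵/mL) sensitized overnight with anti-DNP IgE at 150 ng·mL⁻¹, then washed twice in PIPES buffer pH 7.0 with glucose and 0.2% BSA. Compound applied for 30 min at 37 °C, then DNP-HSA 20 ng·mL⁻¹ for 15 min; stopped on ice. Supernatant incubated with p-nitrophenyl-N-acetyl-β-D-glucosaminide in citrate pH 4.6 for 2 h at 37 °C. Stopped with carbonate pH 10.2; A405 read. IC50 derived.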

Cavia porcellus [6] = test: In vivo antiallergic activity in guinea pig assessed as protection against histamine-induced bronchospasm at 20 mg/kg, po by Van Arman method relative to control; assay type: functional
Method in brief: (§1)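 Male guinea pigs (220–260 g), fasted 24 h with water, six per group. Compound given orally at 20 mg·kg⁻¹ in 1% CMC-Na. Animals then exposed in a closed cage to aerosolized 0.3% histamine chloride (5 mL). Convulsion (preconvulsion) time recorded; stable beyond 10 min counted as protected. Protection % derived from mean time versus control.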

Cavia porcellus [7] = test: In vivo antiallergic activity in histamine-induced bronchospasm guinea pig model assessed as duration of convulsions at 20 mg/kg, po by Van Arman method; assay type: functional; method in brief: as §1
[8] = target: Histamine H1 receptor (Homo sapiens) (UniProt P35367); test: Binding affinity to H1 receptor (unknown origin) at 0.10 umol/L
Mus musculus = test: Antiallergic activity in mouse assessed as inhibition of histamine-induced increase in capillary permeability by measuring Evans blue dye concentration at 20 mg/kg administered via gavage for 1 week followed by Evans blue dye injection immediately after subcutaneous histamine injection and measured after 15 mins by UV spectrophotometric analysis; assay type: functional
Method in brief: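 Mice (20–22 g), 10 per group, half male and half female. Compound suspension gavaged at 20 mg·kg⁻¹ for one week; model group given 0.5% CMC-Na. Backs depilated with 8% sodium sulfide the day before. Histamine phosphate 0.1% (50 μL) injected subcutaneously, with 0.5% Evans blue (25 mg·kg⁻¹) given i.v. via tail vein. Killed after 15 min. Stained skin extracted in acetone–saline for 48 h, centrifuged, OD read at 610 nm.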

[9] = Acute toxicity in ip dosed histamine-induced bronchospasm guinea pig model; assay type: organism-based, Cavia porcellus; details: in vivo
Cavia porcellus [10] = test: In vivo antiallergic activity in histamine-induced bronchospasm guinea pig model assessed as duration of convulsions at 20 mg/kg by Van Arman method
Cavia porcellus [11] = test: In vivo antiallergic activity in guinea pig assessed as protection against histamine-induced bronchospasm at 20 mg/kg by Van Arman method relative to control

Sequence of Histamine H1 receptor (Homo sapiens) (P35367 whole entry): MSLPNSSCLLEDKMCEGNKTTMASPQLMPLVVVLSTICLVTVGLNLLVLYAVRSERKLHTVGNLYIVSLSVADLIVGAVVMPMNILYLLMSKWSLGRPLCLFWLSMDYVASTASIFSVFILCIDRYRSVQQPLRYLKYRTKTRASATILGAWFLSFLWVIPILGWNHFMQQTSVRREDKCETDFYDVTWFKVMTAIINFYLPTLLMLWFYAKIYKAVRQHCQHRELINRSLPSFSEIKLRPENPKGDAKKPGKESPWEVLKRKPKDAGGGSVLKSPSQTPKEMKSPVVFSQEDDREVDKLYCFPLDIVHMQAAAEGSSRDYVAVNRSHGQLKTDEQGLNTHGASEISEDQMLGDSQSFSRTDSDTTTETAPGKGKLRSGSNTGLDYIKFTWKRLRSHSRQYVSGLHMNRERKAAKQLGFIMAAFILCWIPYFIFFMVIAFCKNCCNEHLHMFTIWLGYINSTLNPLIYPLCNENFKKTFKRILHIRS

| pKa [2] | IC50 (RBL-2H3 [3]) [nM] | logP [4] | IC50 (RBL-2H3 [5]) [nM] | Structure (SMILES) | IC50 (RBL-2H3 [1]) [nM] | Activity (Cavia porcellus [6]) [%] | Time (Cavia porcellus [7]) [s] | Activity [8] | Activity (Mus musculus) [mg/L] | LD50 [9] [mg/kg] | Time (Cavia porcellus [10]) [s] | Activity (Cavia porcellus [11]) [%] |
| --- | --- | --- | --- | --- | --- | --- | --- | --- | --- | --- | --- | --- |
| 9.4 | 2110 | 2.56 | 4090 | COc1ccc(CN(CCN(C)C)c2ccc(N)cn2)cc1 | 1340 |  |  |  |  |  |  |  |
| 9.7 | 92.6 | 3.32 | 132 | COc1ccc(CN(CCN(C)C)c2ccccn2)cc1 [PYRILAMINE] | 81.5 |  |  |  |  |  |  |  |
| 9.6 | 1910 | 2.79 | 4010 | COc1ccc(CCN(CCN(C)C)c2ccc(N)cn2)cc1 | 1210 |  |  |  |  |  |  |  |
| 9.8 | 4060 | 3.13 | 8010 | COc1ccc(CN(CCN(C)C)c2ccc(N)cc2)cc1 | 2310 |  |  |  |  |  |  |  |
| 9.5 | 141 | 4.78 | 261 | COc1ccc(CCN(CCN(C)C)c2ccc(Cl)cc2)cc1 | 89.2 |  |  |  |  |  |  |  |
| 9.5 | 102 | 4.06 | 211 | COc1ccc(CCN(CCN(C)C)c2ccc(C)cn2)cc1 | 83.9 |  |  |  |  |  |  |  |
| 9.6 | 516 | 4.21 | 1030 | COc1ccc(CCN(CCN(C)C)c2ccccc2)cc1 | 306 |  |  |  |  |  |  |  |
| 9.7 | 243 | 3.9 | 411 | COc1ccc(CN(CCN(C)C)c2ccccc2)cc1 | 143 |  |  |  |  |  |  |  |
| 9.8 | 4010 | 3.43 | 7960 | COc1ccc(CCN(CCN(C)C)c2ccc(N)cc2)cc1 | 2230 |  |  |  |  |  |  |  |
| 9.7 | 289 | 4.68 | 561 | COc1ccc(CCN(CCN(C)C)c2ccc(C)cc2)cc1 | 153 |  |  |  |  |  |  |  |

The next lines start with the compound.

| Structure (SMILES) | pKa [2] | IC50 (RBL-2H3 [3]) [nM] | logP [4] | IC50 (RBL-2H3 [5]) [nM] | IC50 (RBL-2H3 [1]) [nM] | Activity (Cavia porcellus [6]) [%] | Time (Cavia porcellus [7]) [s] | Activity [8] | Activity (Mus musculus) [mg/L] | LD50 [9] [mg/kg] | Time (Cavia porcellus [10]) [s] | Activity (Cavia porcellus [11]) [%] |
| --- | --- | --- | --- | --- | --- | --- | --- | --- | --- | --- | --- | --- |
| COc1ccc(CN(CCN(C)C)c2ccc(C)cc2)cc1 | 9.8 | 89.1 | 4.43 | 141 | 55.3 | 69.62 | 348.1 | Active | 53.59 | 401 |  |  |
| COc1ccc(CN(CCN(C)C)c2ccc(C)cn2)cc1 | 9.6 | 48.6 | 3.79 | 61.2 | 28.9 | 74.26 | 371.28 | Active | 62.16 | 335 |  |  |
| COc1ccc(CCN2CCC(Nc3nc4ccccc4n3Cc3ccc(F)cc3)CC2)cc1 [ASTEMIZOLE] |  | 81.9 |  | 156 | 53.3 |  |  |  |  |  |  |  |
| COc1ccc(CCN(CCN(C)C)c2ccc(Cl)cn2)cc1 | 9.4 | 53.1 | 4.16 | 72.1 | 45.3 | 70.22 | 351.1 | Active | 55.67 | 335 |  |  |
| COc1ccc(CN(CCN(C)C)c2ccc(Cl)cn2)cc1 | 9.5 | 19.2 | 3.87 | 45.5 | 10.6 | 79.74 | 398.69 | Active | 71.26 | 324 |  |  |
| COc1ccc(CCN(CCN(C)C)c2ccccn2)cc1 | 9.5 | 159 | 3.59 | 319 | 129 |  |  |  |  |  |  |  |
| CN(C)CCC(c1ccc(Cl)cc1)c1ccccn1 (centres undefined) [CHLORPHENIRAMINE] |  | 53.6 |  | 121 | 31.8 |  |  |  | 56.13 |  | 367.16 | 73.43 |
| COc1ccc(CN(CCN(C)C)c2ccc(Cl)cc2)cc1 | 9.6 | 40.2 | 4.47 | 71.2 | 18.1 | 75.32 | 376.58 | Active | 65.34 | 414 |  |  |
